Most compounds without a hit are left out; they make up all but 1.9% or so of the library.
CHRM5 agonist: CHRM5 agonism in calcium assay. P08912. CHO-K1 hM5 cells, Fluo-8 calcium fluorescence; 0% DMSO wells, 100% maximal acetylcholine response. activation, % at 3 µM. hit rate 0.19% among 360,000;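 active means activation above the run's mean over test compounds plus 3 SD, cut at about 23% in these data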;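 further: signal is peak over basal fluorescence ratio across the kinetic read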
M4 antag: antagonists of human muscarinic M4 receptor (CHRM4) | P08173 | CHO-hM4 cells, ACh EC80, Fluo-8 calcium fluorescence | inhibition, % at 3 µM | hit rate 0.73% among 360,000 | AID 624125;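 active means inhibition above its plate's cutoff, the mean inhibition of sample wells plus 3 SD, cut at about 27% in these data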
Target sequence (P08173 whole entry, looked up): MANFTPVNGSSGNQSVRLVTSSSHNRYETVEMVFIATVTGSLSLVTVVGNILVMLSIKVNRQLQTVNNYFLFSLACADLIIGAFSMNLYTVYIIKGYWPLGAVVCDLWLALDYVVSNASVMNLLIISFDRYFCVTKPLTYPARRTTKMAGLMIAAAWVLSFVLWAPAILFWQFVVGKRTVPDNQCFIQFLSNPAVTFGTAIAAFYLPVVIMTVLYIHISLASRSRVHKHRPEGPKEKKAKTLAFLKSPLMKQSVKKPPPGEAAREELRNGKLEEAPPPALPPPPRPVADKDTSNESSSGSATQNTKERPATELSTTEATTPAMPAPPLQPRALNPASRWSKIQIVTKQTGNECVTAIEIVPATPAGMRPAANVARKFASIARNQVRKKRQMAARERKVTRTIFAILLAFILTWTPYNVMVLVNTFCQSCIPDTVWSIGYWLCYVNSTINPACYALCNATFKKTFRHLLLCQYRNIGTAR
M5 PAM: positive allosteric modulators of human muscarinic M5 receptor. CHO-K1 hM5, Fluo-8 calcium, ACh EC20 PAM; 0% = ACh EC20, 100% = ACh EC100. activation, % at 3 µM. P08912. AID 624038. hit rate 0.3% among 360,000;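 active means activation above the run cutoff, the mean activation of all test compounds plus 3 SD, cut at about 18% in these data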
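Measured by: Fluo-8 calcium fluorescence; material: human M5 receptor in CHO-K1 cells; schedule: Post-acetylcholine fluorescence recording 140 s; benchmarks: low control EC20 acetylcholine (0%), high control EC100 acetylcholine (100%); read-out: Max/basal fluorescence ratio as % of EC20–EC100 ACh window; compound: single dose, 3 µM nominal final test concentration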
CHRM4 agonist: agonists of human muscarinic M4 receptor (CHRM4); activation, % at 3 µM; P08173; hit rate 0.14% among 360,000; AID 624127; CHO-K1 hM4/Gqi5, Fluo-8 calcium fluorescence; vehicle 0%, full acetylcholine response 100%;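 active means activation above the run mean over all test wells plus 3 SD, cut at about 32% in these data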;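 further: peak over basal fluorescence ratio per well then scaled between controls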
M4 PAM: potentiates acetylcholine response at human M4 receptor. P08173. CHO-K1 hM4/Gqi5, Fluo-8 calcium fluorescence, ACh EC20; 0% = ACh EC20, 100% = maximal ACh. activation, % at 3 µM. hit rate 0.4% among 360,000;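 active means activation above its plate's cutoff, the mean activation of sample wells plus 3 SD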
CHRM5 antagonist: antagonists of human muscarinic M5 receptor (CHRM5); CHO-hM5 cells, Fluo-8 calcium fluorescence, ACh EC80; inhibition, % at 3 µM; hit rate 0.59% among 360,000;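 active means inhibition above a per-plate cutoff, the mean of that plate's test compounds plus 3 SD, cut at about 27% in these data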
Each line names hits and unclear results; the compound was inactive in the other large screens.

Cc1cc2nc(-c3ccc(C#N)cc3)c(Cc3cccc(F)c3)n2c(C)c1Br	none
O=C1CSC(=Nc2cccc(C(=O)O)c2)N1	M4 PAM 14.7
C=C1C(=O)N(C)CCC1C(CC)C(=O)OC (stereo not given)	none
Cc1cc(C)n(S(=O)(=O)c2ccc(C(C)(C)C)cc2)n1	M4 antag 29
OC[C@@H]1CN(Cc2cccs2)C[C@H](n2cnc3c(NC4CCC4)ncnc32)O1	none
COc1ccccc1-c1cc(C2CC2)nc(N)c1C#N	none
CC1CCN(S(=O)(=O)c2ccc(C(=O)Nc3nnc(-c4ccco4)o3)cc2)CC1	M5 PAM 29
C=CCN(c1ccc(OC)cc1)S(=O)(=O)c1ccc(Cl)c(C(=O)OCC(=O)NC2CC2)c1	none
CCOC(=O)C(=O)N(C)c1c(CC)nc2c(OCc3cccc(OC)c3)cccn12	none
CC(Oc1ccc(Cl)cc1)C(=O)Nc1ccc(S(=O)(=O)N2CCOCC2)cc1 (stereo not given)	CHRM5 agonist 38, CHRM4 agonist 53
Cc1cccc(C)c1-c1ccc(CN2C(CC(C)C)C(=O)N(Cc3cn(CCO)nn3)CCS2(=O)=O)cc1 (stereo not given)	M4 antag 28.3
Nc1nc(N)nc(-c2cc(O)ccc2O)n1	none
CC(C)[N+](C)(CCOC(=O)C1c2ccccc2Oc2ccccc21)C(C)C	M4 antag 100, CHRM5 antagonist 98
CCC/C=C/c1ccc(CN2C(C(C)C)C(=O)N(Cc3cn(Cc4ccco4)nn3)CCS2(=O)=O)cc1 (stereo not given)	none
CCNC(=O)C1(C)CCN(C(=O)CCc2ccccc2)C1 (stereo not given)	none
COc1cccc(C2C(C(=O)c3cccs3)=C(O)C(=O)N2c2cc(C)on2)c1 (stereo not given)	M5 PAM 26.3
O=[N+]([O-])/C=C/c1cn(Cc2ccc(Cl)cc2)c2ccccc12	CHRM5 antagonist 33.1
COc1ccc(CNC(=O)C(c2ccco2)N(C(=O)c2ccccn2)c2ccccc2)cc1 (stereo not given)	none
COC(c1ccccc1)c1nnc(CCC(=O)N2CCCCCCC2)o1 (stereo not given)	M4 PAM 18.1
Cc1nc(-c2ccc(S(=O)(=O)Nc3ccc(S(N)(=O)=O)cc3)cc2)co1	M5 PAM 20.8, M4 PAM 13.6
CN(c1ccccc1)S(=O)(=O)c1cccc(NC(=O)CSc2nncs2)c1	M4 antag 27.1
CCn1cc([N+](=O)[O-])c(C(=O)N2CCCCCC2)n1	none
Cc1cccc(C(=O)NC(=S)NNC(=O)Cc2ccccc2)c1	none
C[C@@H]1CN([C@@H](C)CO)C(=O)CCCn2nncc2CO[C@@H]1CN(C)S(=O)(=O)c1cccc(F)c1	none
CCOC(=O)[C@]12CCCC=C1N(CCc1ccc(OC)c(OC)c1)C(=O)[C@H](CC(=O)NCCc1ccccc1OC)C2	none
COc1ccccc1C(=O)Nc1nnc([C@H]2C[C@H](O)[C@@H](CO)O2)s1	none
Cc1ccc(NC(=O)C2C3CCC(O3)C2C(=O)O)c(Br)c1 (stereo not given)	M5 PAM 19
CCc1nc2ccc(C(=O)NCCOc3ccc(OC)cc3)cn2c1N(CC)Cc1ccc(OC)c(OC)c1	none
CCCCC(CC)C(=O)NCCCN1CCN(CCCNC(=O)C(CC)CCCC)CC1 (stereo not given)	M4 antag 33.6
CC(C)(C)c1ccc(Cn2nc(CC(=O)O)c3ccccc3c2=O)cc1	M5 PAM 21
N#Cc1ccc(OCC(=O)N/N=C2\CCc3ccccc32)cc1	M5 PAM 18.4
N#Cc1nc(-c2ccccc2Cl)oc1N1CCN(C(=O)c2ccco2)CC1	M5 PAM 23
CCc1nc2ccc(C(=O)NCCc3ccccn3)cn2c1N(CC)CCOC	none
C#CCNC(=O)C[C@@H]1C[C@@]2(C(=O)OCC)CCCC=C2N(CCCCCCCC)C1=O	none
C/C(=N\NC(=O)c1cccc(C)c1)c1ccc(N2CCOCC2)cc1	M5 PAM 18.5
Cc1occc1C(=O)N/N=C/c1ccc(N(C)C)cc1	M5 PAM 20.1
CCc1ccc(NC(=O)C2CCN(S(=O)(=O)c3ccc4c(c3)NC(=O)C(C)S4)CC2)cc1 (stereo not given)	CHRM5 antagonist 33.6
CCCCOc1ccc(S(=O)(=O)NC(=O)C2(C)CCN2C(=O)Cc2cccs2)cc1 (stereo not given)	none
COc1cc(OC)c(NC(=O)c2c(-c3ccccc3)noc2C)cc1Cl	M5 PAM 18
Cc1ccccc1CN1CCN(CC2CC3C=CC2C3)CC1 (stereo not given)	M4 antag 44
COc1ccc(C(=O)Oc2cc3c4c(c2)C(C)=CC(C)(C)N4C(=O)C3=O)cc1OC	none
Cc1onc(-c2ccccc2)c1C(=O)NNC(=S)NC(=O)c1ccc(Cl)cc1Cl	CHRM5 agonist 30, CHRM4 agonist 113
CCCCCCCCCCCCCCCC[n+]1ccc(C(N)=O)cc1	none
N=C(N)SCC1=CCS(=O)(=O)C1	CHRM5 antagonist 31.5
Cc1nc(-c2cc(-c3ccc(Cl)cc3)no2)cs1	none
CN(C)CCNc1ncnc2c1ncn2[C@H]1CN(Cc2ccc3c(c2)OCO3)C[C@@H](CO)O1	none
COc1ccccc1CCn1cc(C#N)c(=O)[nH]c1=O	M4 antag 100
COc1cccc(C(NC(C)=O)c2nc(-c3csc4ccccc34)cs2)c1 (stereo not given)	none
Cc1noc(C(=O)Nc2ccc(F)c(Cl)c2)c1Cl	M4 antag 95.2
Cc1cccnc1CN1CCN(Cc2nc(C(c3ccccc3)c3ccccc3)no2)CC1	M4 antag 36.4
O=C(NCCN1CCC(n2c(=O)[nH]c3ccccc32)CC1)c1c(F)cccc1F	none
Oc1c(Cl)cc(Cl)cc1CNc1nc2ccccc2[nH]1	CHRM5 antagonist 37
CCCCNC(=O)c1nc(-c2ccccc2)oc1-c1ccc(Cl)cc1	none

Screening results: PubChem, The Scripps Research Institute Molecular Screening Center
